Key:
Format in all cases: ADME
[1] = Effect of transition metal ion Cu2+ (1 uM) on the initial rate of oxygen consumption during the autooxidation
Outline: (§1)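 5,7-Dihydroxytryptamine (1.0 mM) in 3.0 mL air-saturated pH 7.4 phosphate buffer (ionic strength 0.1), 37 °C, with metal ion and/or chelator (DTPA or EDTA) added; Cu2+ supplied as CuSO4. The initial O2 consumption rate (nmol O2/min) was read with a Clark-type oxygen electrode. Values are mean (n ≥ 2) ± SD.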

[2] = Influence of ceruplasmin enzyme (10.5 units/mL) on the initial rate of oxygen consumption at a pH of 6.4.; details: pH 6.4
Outline: (§2)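 5,7-Dihydroxytryptamine (1.0 mM) in 3.0 mL air-saturated phosphate buffer (ionic strength 0.1) at the stated pH, with bovine ceruloplasmin or mushroom tyrosinase at the listed units/mL. Initial O2 consumption (nmol O2/min) was recorded with a Clark-type oxygen electrode.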

[3] = Effect of transition metal ion [Fe3+] (10 uM) on the initial rate of oxygen consumption during the autooxidation; outline: as §1
[4] = Effect of transition metal ion Mn2+ (100 uM) on the initial rate of oxygen consumption during the autooxidation; outline: as §1
[5] = Influence of superoxide dismutase SOD (333 units/mL) on the transition metal Mn2+ (100 uM) ion mediated autoxidation.
Outline: (§3)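 5,7-Dihydroxytryptamine (1.0 mM, 3.0 mL) in pH 7.4 phosphate buffer (ionic strength 0.1) at 37 °C. Runs contained 10 μM Cu2+ (as CuSO4) or 100 μM Fe2+, Fe3+ or Mn2+, alone or with catalase (100 μg/mL) or SOD (333 units/mL). The initial O2 uptake rate was measured by Clark-type oxygen electrode. Values are mean (n ≥ 2) ± SD.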

[6] = Influence of superoxide dismutase SOD (333 units/mL) on the transition metal [Fe2+] (100 uM) ion mediated autoxidation.; outline: as §3
[7] = Influence of Catalase (100 ug/mL) on the transition metal [Fe2+] (100 uM) ion mediated autoxidation.; outline: as §3
[8] = Effect of transition metal ion Cu2+ (20 uM) on the initial rate of oxygen consumption during the autooxidation; outline: as §1
[9] = Influence of Catalase (100 ug/mL) on the transition metal Mn2+ (100 uM) ion mediated autoxidation.; outline: as §3
[10] = Effect of transition metal ion [Fe2+] (50 uM) on the initial rate of oxygen consumption during the autooxidation; outline: as §1
[11] = Effect of transition metal ion and complexing agent [Fe3+] (100 uM) +DTPA (10 uM) on the initial rate of oxygen consumption during the autooxidation; outline: as §1
[12] = Effect of transition metal ion [Fe3+] (200 uM) on the initial rate of oxygen consumption during the autooxidation; outline: as §1
[13] = Effect of complexing agent DTPA (10 uM) on the initial rate of oxygen consumption during the autooxidation; outline: as §1
[14] = Influence of superoxide dismutase SOD (333 units/mL) on the transition metal [Fe3+] (100 uM) ion mediated autoxidation.; outline: as §3
[15] = Effect of complexing agent EDTA (1 uM) on the initial rate of oxygen consumption during the autooxidation; outline: as §1
[16] = Influence of ceruplasmin enzyme (10.5 units/mL) on the initial rate of oxygen consumption at a pH of 7.4.; details: pH 7.4; outline: as §2
[17] = Influence of ceruplasmin enzyme (21.0 units/mL) on the initial rate of oxygen consumption at a pH of 7.4.; details: pH 7.4; outline: as §2
[18] = Influence of tyrosinase enzyme (36 units/mL) on the initial rate of oxygen consumption at a pH of 7.4.; details: pH 7.4; outline: as §2
[19] = Influence of peroxidase enzyme (10 units/mL) on the initial rate of oxygen consumption at a pH of 7.4.; details: pH 7.4
Outline: (§4)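 Substrate 5,7-dihydroxytryptamine, 1.0 mM, in 3.0 mL air-saturated pH 7.4 phosphate buffer (ionic strength 0.1). Peroxidase was added at the listed units/mL, either with 1.0 mM H2O2 or with no H2O2. The initial O2 consumption rate was measured with a Clark-type oxygen electrode.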

[20] = Effect of transition metal ion [Fe2+] (200 uM) on the initial rate of oxygen consumption during the autooxidation; outline: as §1
[21] = Influence of peroxidase enzyme (5 units/mL) on the initial rate of oxygen consumption at a pH of 7.4.; details: pH 7.4; outline: as §4
[22] = Influence of Catalase (100 ug/mL) on the transition metal [Fe3+] (100 uM) ion mediated autoxidation.; outline: as §3
[23] = Effect of transition metal ion [Fe3+] (50 uM) on the initial rate of oxygen consumption during the autooxidation; outline: as §1
[24] = Influence of ceruplasmin enzyme (42.0 units/mL) on the initial rate of oxygen consumption at a pH of 7.4.; details: pH 7.4; outline: as §2
[25] = Effect of transition metal ion and complexing agent [Fe3+] (100 uM) +EDTA (10 uM) on the initial rate of oxygen consumption during the autooxidation; outline: as §1
[26] = Effect of transition metal ion Mn2+ (10 uM) on the initial rate of oxygen consumption during the autooxidation; outline: as §1
[27] = Influence of superoxide dismutase SOD (333 units/mL) on the transition metal Cu2+ (10 uM) ion mediated autoxidation.; outline: as §3
[28] = Effect of complexing agent DTPA (1 uM) on the initial rate of oxygen consumption during the autooxidation; outline: as §1
[29] = Effect of transition metal ion and complexing agent Cu2+ (10 uM) +DTPA (1 uM) on the initial rate of oxygen consumption during the autooxidation; outline: as §1
[30] = Effect of transition metal ion [Fe2+] (10 uM) on the initial rate of oxygen consumption during the autooxidation; outline: as §1
[31] = Influence of peroxidase enzyme (15 units/mL) on the initial rate of oxygen consumption at a pH of 7.4.; details: pH 7.4; outline: as §4
[32] = Influence of tyrosinase enzyme (4.5 units/mL) on the initial rate of oxygen consumption at a pH of 7.4.; details: pH 7.4; outline: as §2
[33] = Effect of transition metal ion and complexing agent [Fe2+] (100 uM) +EDTA (10 uM) on the initial rate of oxygen consumption during the autooxidation; outline: as §1
[34] = Effect of transition metal ion Cu2+ (10 uM) on the initial rate of oxygen consumption during the autooxidation; outline: as §1
[35] = Influence of tyrosinase enzyme (18 units/mL) on the initial rate of oxygen consumption at a pH of 7.4.; details: pH 7.4; outline: as §2
[36] = Effect of transition metal ion and complexing agent Cu2+ (10 uM) +EDTA (1 uM) on the initial rate of oxygen consumption during the autooxidation; outline: as §1
[37] = Effect of transition metal ion Mn2+ (50 uM) on the initial rate of oxygen consumption during the autooxidation; outline: as §1
[38] = Effect of transition metal ion [Fe2+] (100 uM) on the initial rate of oxygen consumption during the autooxidation; outline: as §1
[39] = Effect of complexing agent DTPA (0.5 uM) on the initial rate of oxygen consumption during the autooxidation; outline: as §1
[40] = Effect of transition metal ion and complexing agent [Fe2+] (100 uM) +DTPA (10 uM) on the initial rate of oxygen consumption during the autooxidation; outline: as §1
[41] = Effect of transition metal ion and complexing agent Mn2+ (100 uM) +DTPA (10 uM) on the initial rate of oxygen consumption during the autooxidation; outline: as §1
[42] = Effect of transition metal ion [Fe3+] (100 uM) on the initial rate of oxygen consumption during the autooxidation; outline: as §1
[43] = Effect of transition metal ion Cu2+ (40 uM) on the initial rate of oxygen consumption during the autooxidation; outline: as §1
[44] = Influence of Catalase (100 ug/mL) on the transition metal Cu2+ (10 uM) ion mediated autoxidation.; outline: as §3
[45] = Initial rate of oxygen consumption during the autooxidation of the compound.; outline: as §1
[46] = Effect of transition metal ion and complexing agent Mn2+ (100 uM) +EDTA (10 uM) on the initial rate of oxygen consumption during the autooxidation; outline: as §1
[47] = Influence of tyrosinase enzyme (9 units/mL) on the initial rate of oxygen consumption at a pH of 7.4.; details: pH 7.4; outline: as §2

In the case of `NCCc1c[nH]c2c(O)cc(O)cc12`, the “Rate of O2 consumption” value [1] is reported as 638 nM/min, the “Rate of O2 consumption” value [2] is reported as 453 nM/min and the “Rate of O2 consumption” value [3] is reported as 50 nM/min. For the same molecule, the “Rate of O2 consumption” value [4] was 87 nM/min, the “Rate of O2 consumption” value [5] was 81.2 nM/min and the “Rate of O2 consumption” value [6] was 645 nM/min. The “Rate of O2 consumption” value [7] was 328 nM/min, the “Rate of O2 consumption” value [8] was 2244 nM/min and the “Rate of O2 consumption” value [9] was 54.5 nM/min. For the same molecule, the “Rate of O2 consumption” value [10] was 483 nM/min, the “Rate of O2 consumption” value [11] was 39.2 nM/min and the “Rate of O2 consumption” value [12] was 125 nM/min. For the same molecule, the “Rate of O2 consumption” value [13] was 23.6 nM/min, the “Rate of O2 consumption” value [14] was 48.5 nM/min and the “Rate of O2 consumption” value [15] was 39.6 nM/min. The “Rate of O2 consumption” value [16] was 71.4 nM/min, the “Rate of O2 consumption” value [17] was 129 nM/min and the “Rate of O2 consumption” value [18] was 304 nM/min. The “Rate of O2 consumption” value [19] was 89 nM/min, the “Rate of O2 consumption” value [20] was 801 nM/min and the “Rate of O2 consumption” value [21] was 79 nM/min. For the same molecule, the “Rate of O2 consumption” value [22] was 51 nM/min, the “Rate of O2 consumption” value [23] was 68 nM/min and the “Rate of O2 consumption” value [24] was 240 nM/min. The “Rate of O2 consumption” value [25] was 97 nM/min, the “Rate of O2 consumption” value [26] was 61 nM/min and the “Rate of O2 consumption” value [27] was 1583 nM/min. The “Rate of O2 consumption” value [28] was 24.2 nM/min, the “Rate of O2 consumption” value [29] was 32.1 nM/min and the “Rate of O2 consumption” value [30] was 252 nM/min. For the same molecule, the “Rate of O2 consumption” value [31] was 102 nM/min, the “Rate of O2 consumption” value [32] was 85 nM/min and the “Rate of O2 consumption” value [33] was 712 nM/min. The “Rate of O2 consumption” value [34] was 1490 nM/min, the “Rate of O2 consumption” value [35] was 192 nM/min and the “Rate of O2 consumption” value [36] was 45.6 nM/min. For the same molecule, the “Rate of O2 consumption” value [37] was 70 nM/min, the “Rate of O2 consumption” value [38] was 628 nM/min and the “Rate of O2 consumption” value [39] was 24 nM/min. For the same molecule, the “Rate of O2 consumption” value [40] was 58 nM/min, the “Rate of O2 consumption” value [41] was 36.7 nM/min and the “Rate of O2 consumption” value [42] was 86 nM/min. The “Rate of O2 consumption” value [43] was 2367 nM/min, the “Rate of O2 consumption” value [44] was 1524 nM/min and the “Rate of O2 consumption” value [45] was 34.1 nM/min. For the same molecule, the “Rate of O2 consumption” value [46] was 51.3 nM/min and the “Rate of O2 consumption” value [47] was 126 nM/min.

— ChEMBL document CHEMBL1126238, “Chemical and enzyme-mediated oxidation of the serotonergic neurotoxin 5,7-dihydroxytryptamine: mechanistic insights” (J Med Chem, 1992)
